Data: ChEMBL document CHEMBL4513216, “Probing the Open Global Health Chemical Diversity Library for Multistage-Active Starting Points for Next-Generation Antimalarials” (ACS Infect Dis, 2020)

Experiment: Toxicity liver stage against HepG2, at 10uM
Type: cell-based
Set-up: test concentration 10 uM, cell line HepG2-A16-CD81EGFP
Settings: human, HepG2-A16-CD81EGFP cells; read-out: INHIBITION
Outline: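 Uninfected HepG2-A16-CD81EGFP cells, 3 × 10^3 per well, 1536-well, plated on prespotted compound at 10 μM final, parasite-free screening media added to match infected plates; puromycin 10 μM positive, DMSO 0.5% negative; run in parallel with 48 h PbLuc assay at 37 °C, 5% CO2; viability by CellTiter-Glo luminescence, normalized to controls.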

Row | Compound | cytotoxicity at 10 µM
1 | CN(Cc1cnn(C)c1)C(=O)c1ccnc(OC2CCC2)c1 | 3.82%
2 | CC(C)=CCN1CCC2(CC1)c1ccccc1[C@@H](N1CCSCC1)[C@@H]2O | 7.25%
3 | COCCN1C[C@@H]2CN(C(=O)CC3CC3)C[C@@H]2C1=O | 7.8%
4 | c1ccc(N2CCOC3(CCCN(c4ncccn4)C3)C2)nc1 (stereo not given) | -103%
5 | NC(=O)C1(c2cnccn2)CCCN1Cc1ccc(Cl)cc1 (stereo not given) | -0.085%
6 | Cc1nn(CCC#N)c(C)c1[C@@H]1C=C[C@@H](NCc2cccc(Cl)c2)C1 | -1.45%
7 | Cc1nc(C)c(C(=O)N2CCc3[nH]nc(COc4ccccc4)c3C2)s1 | -3.09%
8 | CC(c1ccncc1)N(C)C(=O)NCCOc1ccc(C#N)cc1 (stereo not given) | -15.5%
9 | COc1ccc(-c2noc(C3CCS(=O)(=O)C3)n2)cc1OC (stereo not given) | 5.4%
10 | Cc1cccc(-c2nc(C)nn2CC(=O)NC(C)C)c1 | 8.22%
11 | CCCc1cc(=O)[nH]c2nnc(SCC(=O)OC)n12 | 12.2%
12 | C[C@@H]1CN(C(=O)[C@H]2CCCO2)C[C@]12CCN(c1ccsc1)C2=O | -77.8%
13 | O=c1ccc2c(n1Cc1ccncc1)CCN(Cc1ccoc1)CC2 | -149%
14 | O=C1CCCC2(CCN(C(=O)c3ccccn3)CC2)N1 | 3.03%
15 | CN(C)C(=O)Cc1nc(CN2CCCC2Cn2cccn2)cs1 (stereo not given) | 4.79%
16 | O=C(NC1CC1)[C@@H]1C[C@@H]2CCN(Cc3ccccc3)C[C@H]2O1 | -68%
17 | CCCC(=O)N(CCN1CCOCC1)c1nc2c(OC)ccc(C)c2s1 | -5.02%
18 | CN(C)c1ccnc(C2CCCN2)n1 (stereo not given) | 1.76%
19 | CCOCC(=O)N1C[C@@H]2COC[C@]2(c2nc(C)no2)C1 | -90.9%
20 | N#Cc1ccc(N2CCCN(c3nccs3)CC2)nc1 | 32.5%
21 | Cc1c(C(=O)NC2(C#N)CCSC2)cnn1-c1ccccc1Cl (stereo not given) | -2.06%
22 | CCC(CNC(=O)c1ccc(=O)[nH]n1)N1CCc2ccccc2C1 (stereo not given) | -7.9%
23 | COc1ccc(CN2CCCC2)cc1Oc1ccc2c(c1)CC(CN)O2 (stereo not given) | -10.5%
24 | COCC1c2c(cnn2C)CCN1Cc1ccoc1 (stereo not given) | -10.8%
25 | Cc1c(NC(C)C(C)C)cccc1C(=O)NCc1ccnn1C (stereo not given) | 57.6%
26 | Cc1nnsc1CN(C)C(=O)CCn1cnc2ccccc21 | 14.7%
27 | O=C(c1c[nH]c(=O)c(Cl)c1)N1C[C@H]2CC[C@@H](C1)N(Cc1ccccc1)C2 | -14.5%
28 | Cc1nnc(Nc2cccc(C3CCN(Cc4ncc[nH]4)CC3)n2)s1 | -24%

Row | Compound | cytotoxicity at 10 µM
29 | COc1ccc(CNCC2CN(C3CC3)CCO2)cc1F (stereo not given) | -12.4%
30 | COc1ccc(F)cc1CN1CCCC(c2cc(C(N)=O)[nH]n2)C1 (stereo not given) | 0.313%
31 | COCC(c1ccccn1)N(C)C(=O)c1cc(-c2ccccc2O)n[nH]1 (stereo not given) | -1.84%
32 | CCCc1cc(C(=O)N[C@@H]2CCC[C@@H](N3CCCC3)[C@@H]2O)no1 | -2.48%
33 | Cc1nnc(CN2CCCC(CCc3ccccc3C(F)(F)F)C2)o1 (stereo not given) | 3.67%
34 | c1cnn(CC2CN(CC3CCCCC3)CCO2)c1 (stereo not given) | -7.85%
35 | COCc1c(Cl)cccc1NC(=O)NCc1cccc(N(C)C)n1 | 0.217%
36 | CN(Cc1ccccc1F)Cc1cc2c(cc1Br)OCCO2 | -139%
37 | Cc1ccsc1[C@@H]1CCN(C(=O)CCc2cc(O)no2)C[C@H]1O | -4.73%
38 | O=C(O)c1cc2c(nc1-c1ccsc1)CCN(C1CCOC1)CC2 (stereo not given) | 15%
39 | CC(=O)N1CCC2(CC1)CCN(S(=O)(=O)c1ccccc1)C2 | 2.35%
40 | CCOc1ccc(Cl)c(C(=O)N2CCN(CC(C)(C)O)CC2)n1 | -5.72%
41 | CCc1nc(CN2CCCN(C(=O)c3cncnc3C)CC2)cs1 | -7.95%
42 | Cc1cccc(C)c1OCC(O)CNCc1c(C)nn(C)c1N(C)C (stereo not given) | -1.47%
43 | COC(=O)[C@@H]1C[C@H](NC(=O)Cn2c(=O)cc(C)c3ccccc32)CN1C | -3.44%
44 | CN(C)c1ccc(C(=O)NCc2cccnc2-n2cncn2)cc1F | 2.84%
45 | CC1CCCCN1C(=O)CCc1nnc(-c2ccccc2)o1 (stereo not given) | -4.65%
46 | CCC(C(=O)NCc1ccncc1)N(c1cccc(C)c1)S(C)(=O)=O (stereo not given) | -5.88%
47 | Cc1csc([C@@H]2C[C@@H]3CCN(C(=O)c4cnccn4)C[C@H]3O2)n1 | 2.08%
48 | CCS(=O)(=O)N1CCn2cc(CN(C)Cc3ccco3)nc2C1 | -74.4%
49 | CS(=O)(=O)N1CC[C@]2(O)CCN(CCCC(=O)c3ccccc3)C[C@@H]2C1 | -8.86%
50 | O=C(c1ccco1)N1C[C@H]2CCCN(Cc3ccoc3)[C@H]2C1 | 0.276%
51 | COc1ccc(CNC(=O)N2CCCN(CC3CCCCC3)CC2)cn1 | -3.36%
52 | c1cc(-c2cnc(NC3CC3)nc2[C@@H]2CCCO2)ccn1 | 8.72%
53 | CC(C)Nc1cc(N2CCN(Cc3ccccc3)C(CCO)C2)ncn1 (stereo not given) | 7.9%
54 | Cc1ccc(CNCCN2CCOCC2)o1 | -2.62%
55 | Cc1cccc(N2CCC(N3CCC4(CCCNC4=O)C3)CC2)c1C (stereo not given) | -5.66%
